Reference: ChEMBL document CHEMBL5154713, “Illuminating a Dark Kinase: Structure-Guided Design, Synthesis, and Evaluation of a Potent Nek1 Inhibitor and Its Effects on the Embryonic Zebrafish Pronephros” (J Med Chem, 2022)

Legend:
[1] = biological target: T1, Serine/threonine-protein kinase Nek1 (Homo sapiens) (UniProt Q96PY6); assay: Inhibition of human recombinant NEK1 (1 to 505 residues) assessed as residual activity at 1 uM using RLGRDKYKTLRQIRQ as substrate incubated for 40 mins in presence of [gamma-33P]-ATP by radiometric scintillation counting assay relative to control
T1 sequence (whole entry): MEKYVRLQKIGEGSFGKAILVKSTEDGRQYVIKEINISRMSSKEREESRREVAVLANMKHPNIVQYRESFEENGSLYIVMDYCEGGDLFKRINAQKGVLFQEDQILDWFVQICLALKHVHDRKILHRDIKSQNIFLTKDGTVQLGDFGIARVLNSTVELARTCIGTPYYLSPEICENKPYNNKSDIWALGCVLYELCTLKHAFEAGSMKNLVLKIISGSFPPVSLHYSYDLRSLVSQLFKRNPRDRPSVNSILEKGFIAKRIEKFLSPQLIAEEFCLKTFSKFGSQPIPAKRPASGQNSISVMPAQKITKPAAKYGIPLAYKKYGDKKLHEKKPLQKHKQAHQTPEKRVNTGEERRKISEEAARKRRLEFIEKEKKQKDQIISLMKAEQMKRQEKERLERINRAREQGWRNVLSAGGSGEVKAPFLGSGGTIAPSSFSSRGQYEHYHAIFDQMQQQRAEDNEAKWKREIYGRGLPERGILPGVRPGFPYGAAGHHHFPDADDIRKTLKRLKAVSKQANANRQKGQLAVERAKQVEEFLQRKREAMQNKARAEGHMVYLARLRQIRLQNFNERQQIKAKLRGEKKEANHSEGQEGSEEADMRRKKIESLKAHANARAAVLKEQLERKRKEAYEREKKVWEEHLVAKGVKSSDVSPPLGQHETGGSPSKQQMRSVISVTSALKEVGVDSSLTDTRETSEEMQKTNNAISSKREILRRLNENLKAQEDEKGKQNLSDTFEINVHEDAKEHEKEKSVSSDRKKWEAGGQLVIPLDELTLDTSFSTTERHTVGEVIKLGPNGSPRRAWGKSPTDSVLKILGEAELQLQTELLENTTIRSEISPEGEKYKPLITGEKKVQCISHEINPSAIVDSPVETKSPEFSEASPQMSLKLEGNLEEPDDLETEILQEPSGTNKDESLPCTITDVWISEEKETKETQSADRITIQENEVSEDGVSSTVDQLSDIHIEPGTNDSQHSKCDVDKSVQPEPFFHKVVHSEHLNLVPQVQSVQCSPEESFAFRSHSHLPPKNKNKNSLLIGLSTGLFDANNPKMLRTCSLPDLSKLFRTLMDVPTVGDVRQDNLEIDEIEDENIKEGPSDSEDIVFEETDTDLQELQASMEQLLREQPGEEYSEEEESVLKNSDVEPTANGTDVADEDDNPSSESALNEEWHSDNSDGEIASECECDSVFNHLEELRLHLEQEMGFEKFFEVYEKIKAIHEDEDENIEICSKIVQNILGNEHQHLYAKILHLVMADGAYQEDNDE
Outline: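 Eurofins KinaseProfiler radiometric panel, compound at 1 μM, ATP at 10 μM or within 15 μM of apparent Km. For Nek1 (1−505): 8 mM MOPS pH 7.0, 0.2 mM EDTA, 250 μM peptide, 10 mM Mg acetate, [γ-33P]-ATP, 40 min at room temperature. Stopped with 0.5% phosphoric acid, filtermat spotting, scintillation counting. Mean of two independent experiments.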

[2] = biological target: T2, Serine/threonine-protein kinase Nek1 (Homo sapiens, UniProt Q96PY6); assay: Inhibition of human recombinant NEK1 (1 to 505 residues) using ULight-p70 S6K peptide as substrate incubated for 30 mins by LANCE Ultra TR-FRET assay
T2 sequence (Q96PY6 whole entry): T1 sequence (whole entry)
Outline: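 Recombinant human Nek1 (1−505, 0.02 nM) in 50 mM HEPES pH 7.5, 1 mM EGTA, 10 mM MgCl2, 0.2 mM DTT, 0.01% Tween20, with 50 nM ULight-p70 S6K peptide and 60 μM ATP, 30 min at 22 °C. Stopped with EDTA plus Eu anti-phospho antibody, 1 h signal development. Ten half-log concentrations from 30 μM (10 μM for some) to 1 nM. Mean of two experiments.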

[3] = biological target: T2, Serine/threonine-protein kinase Nek1; assay: Inhibition of human recombinant NEK1 (1 to 505 residues) using RLGRDKYKTLRQIRQ as substrate incubated for 40 mins in presence of [gamma-33P]-ATP by radiometric scintillation counting assay
Outline: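 Eurofins IC50Profiler radiometric assay on recombinant human Nek1 (1−505), ATP at 10 μM or 90 μM (near Km). Nine concentrations at half-log steps from 10 μM to 1 nM, with vehicle controls. IC50 and 95% CI obtained by four-parameter nonlinear regression. Mean of two independent experiments.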

Compound | Activity [1] | IC50 [2] | IC50 [3]
CCN(CC)CCNS(=O)(=O)c1ccc(-c2ccnc3[nH]ccc23)cc1 | 68% | 10 µM | –
O=S(=O)(N[C@H](CO)Cc1ccc(O)cc1)c1ccc(-c2ccnc3[nH]ccc23)cc1 | 33% | 2 µM | –
COCCNS(=O)(=O)c1ccc(-c2ccnc3[nH]ccc23)cc1 | 44% | > 30 µM | –
O=S(=O)(NCCN1CCOCC1)c1ccc(-c2ccnc3[nH]ccc23)cc1 | 51% | 27 µM | –
CN1CCN(S(=O)(=O)c2ccc(-c3ccnc4[nH]ccc34)cc2)CC1 | 45% | > 10 µM | –
O=S(=O)(N[C@@H](CO)Cc1ccc(O)cc1)c1ccc(-c2ccnc3[nH]ccc23)cc1 | 25% | 1.6 µM | –
CC(=O)OCCNS(=O)(=O)c1ccc(-c2ccnc3[nH]ccc23)cc1 | 49% | 8.8 µM | –
O=S(=O)(N[C@@H](CO)Cc1ccccc1)c1ccc(-c2ccnc3[nH]ccc23)cc1 | 16% | 1.3 µM | –
O=S(=O)(N[C@H](CO)Cc1ccccc1)c1ccc(-c2ccnc3[nH]ccc23)cc1 | 19% | 1.9 µM | –

Second part, the compound after the results:

Activity [1] | IC50 [2] | IC50 [3] | Compound
89% | 29 µM | – | O=C(NCCO)c1ccc(-c2ccnc3[nH]ccc23)cc1
49% | – | – | CC(C)(C)OC(=O)NCCNS(=O)(=O)c1ccc(-c2ccnc3[nH]ccc23)cc1
46% | 2.7 µM | – | CN(CCO)S(=O)(=O)c1ccc(-c2ccnc3[nH]ccc23)cc1
94% | – | – | O=C(O)[C@H](Cc1ccccc1)NS(=O)(=O)c1ccc(-c2ccnc3[nH]ccc23)cc1
32% | 5.8 µM | – | CC(C)(O)CNS(=O)(=O)c1ccc(-c2ccnc3[nH]ccc23)cc1
37% | 6.6 µM | – | O=S(=O)(NCCN1CCCCC1)c1ccc(-c2ccnc3[nH]ccc23)cc1
12% | 3.2 µM | 2 µM | O=S(=O)(NCCO)c1ccc(-c2ccnc3[nH]ccc23)cc1
19% | 0.99 µM | – | O=S(=O)(N[C@H](CO)Cc1c[nH]c2ccccc12)c1ccc(-c2ccnc3[nH]ccc23)cc1
37% | 7.1 µM | 4.3 µM | CN(C)CCNS(=O)(=O)c1ccc(-c2ccnc3[nH]ccc23)cc1
